{"source": "BindingDB's records for doi:10.1021/np1002065", "about": "(The Ohio State University, 2010)", "data": [{"molecular_target": "T1, Nuclear factor NF-kappa-B p105 subunit (Homo sapiens, UniProt P19838)", "T1 sequence (P19838 whole entry)": "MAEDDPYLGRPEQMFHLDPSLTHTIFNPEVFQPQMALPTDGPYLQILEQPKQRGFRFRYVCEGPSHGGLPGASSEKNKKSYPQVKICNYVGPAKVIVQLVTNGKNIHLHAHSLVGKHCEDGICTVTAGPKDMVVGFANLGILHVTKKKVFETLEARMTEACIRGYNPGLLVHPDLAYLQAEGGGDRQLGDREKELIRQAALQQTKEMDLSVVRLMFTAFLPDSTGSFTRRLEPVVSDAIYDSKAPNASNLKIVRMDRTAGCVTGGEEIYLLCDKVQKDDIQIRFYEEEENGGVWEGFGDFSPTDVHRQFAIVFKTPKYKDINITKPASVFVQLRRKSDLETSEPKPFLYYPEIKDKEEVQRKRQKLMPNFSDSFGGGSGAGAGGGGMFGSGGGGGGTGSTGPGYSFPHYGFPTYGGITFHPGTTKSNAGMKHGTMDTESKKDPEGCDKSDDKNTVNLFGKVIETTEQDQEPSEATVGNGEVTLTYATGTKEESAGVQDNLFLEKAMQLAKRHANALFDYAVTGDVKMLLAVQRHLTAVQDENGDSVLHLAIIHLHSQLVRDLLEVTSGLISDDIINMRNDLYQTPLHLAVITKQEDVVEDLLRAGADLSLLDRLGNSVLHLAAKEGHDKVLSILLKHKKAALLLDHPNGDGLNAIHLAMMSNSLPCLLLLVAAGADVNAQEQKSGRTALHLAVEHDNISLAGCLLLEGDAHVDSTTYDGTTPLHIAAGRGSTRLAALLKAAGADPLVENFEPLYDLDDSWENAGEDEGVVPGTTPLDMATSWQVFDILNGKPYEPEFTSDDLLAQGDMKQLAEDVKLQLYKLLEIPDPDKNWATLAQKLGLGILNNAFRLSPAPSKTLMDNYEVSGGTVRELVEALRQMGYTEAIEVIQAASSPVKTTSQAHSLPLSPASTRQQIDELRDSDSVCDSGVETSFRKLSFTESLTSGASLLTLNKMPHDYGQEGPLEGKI", "test": "Inhibition of NFkappa p50 isolated from nuclear extract of human HeLa cells assessed as blockade of binding to biotinylated consesus sequence by chemiluminescence assay", "procedure,_shortened": "(§1)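 ELISA-format transcription factor assay. HeLa nuclear extract was treated with samples, and activated p50 or p65 bound to a biotinylated consensus sequence was detected by chemiluminescence on a plate reader. IC50 reported in μM.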", "units": {"IC50": "µM"}, "values": [{"compound": "C=C(C)[C@H]1Cc2c(oc3cc(O)c(CC=C(C)C)c(=O)c-3c2O)C2=C1C(=O)C(=O)C(CC=C(C)C)C2=O", "note": "(stereo partly specified) [Artonin O]", "IC50": "> 10"}, {"compound": "CC1(C)C=Cc2cc3c(cc2O1)Oc1cc(O)ccc1C(=O)C3", "note": "[Artoristilbene]", "IC50": "> 10"}, {"compound": "C=C(C)[C@H]1Cc2c(oc3c4c(cc(=O)c-3c2O)OC(C)(C)C=C4)-c2c(O)cc(O)c(O)c21", "note": "[artobiloxanthone]", "IC50": 3.7}]}, {"molecular_target": "Transcription factor p65 (Human, UniProt Q04206)", "sequence (Q04206 whole entry)": "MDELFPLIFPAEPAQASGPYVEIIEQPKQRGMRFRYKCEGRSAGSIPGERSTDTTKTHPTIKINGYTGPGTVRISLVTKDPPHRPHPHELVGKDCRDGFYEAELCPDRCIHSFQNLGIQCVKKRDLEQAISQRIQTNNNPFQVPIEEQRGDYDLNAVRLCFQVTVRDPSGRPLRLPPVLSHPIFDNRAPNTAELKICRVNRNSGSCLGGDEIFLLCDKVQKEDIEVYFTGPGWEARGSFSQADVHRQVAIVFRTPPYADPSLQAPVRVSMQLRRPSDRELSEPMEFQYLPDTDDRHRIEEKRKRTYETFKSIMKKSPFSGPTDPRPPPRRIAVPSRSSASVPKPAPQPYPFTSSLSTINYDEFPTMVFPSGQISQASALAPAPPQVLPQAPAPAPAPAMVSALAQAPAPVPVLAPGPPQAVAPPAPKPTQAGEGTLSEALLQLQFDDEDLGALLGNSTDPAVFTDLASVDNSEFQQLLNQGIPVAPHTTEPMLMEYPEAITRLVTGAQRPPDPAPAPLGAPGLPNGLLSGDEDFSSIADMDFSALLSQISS", "test": "Inhibition of NFkappa p65 isolated from nuclear extract of human HeLa cells assessed as blockade of binding to biotinylated consesus sequence by chemiluminescence assay", "procedure,_shortened": "as §1", "units": {"IC50": "µM"}, "values": [{"compound": "C=C(C)[C@H]1Cc2c(oc3cc(O)c(CC=C(C)C)c(=O)c-3c2O)C2=C1C(=O)C(=O)C(CC=C(C)C)C2=O", "note": "(stereo partly specified) [Artonin O]", "IC50": "> 10"}, {"compound": "CC1(C)C=Cc2cc3c(cc2O1)Oc1cc(O)ccc1C(=O)C3", "note": "[Artoristilbene]", "IC50": "> 10"}, {"compound": "C=C(C)[C@H]1Cc2c(oc3c4c(cc(=O)c-3c2O)OC(C)(C)C=C4)-c2c(O)cc(O)c(O)c21", "note": "[artobiloxanthone]", "IC50": 2.3}]}]}
